One data set has as its system NEP2. The settings on record: cited from earlier work.
Data set [1] concerns the target T1, NEP (recombinant soluble extracellular domain) (Homo sapiens, UniProt P08473). The data set is described as follows: Inhibition of NEP-mediated NP cleavage. In kind it is biochemical. To be noted: inhibitor 50 µM, NEP 9.4 nM.
The test system of a further data set is NEP. The settings on record: cited from earlier work.
The target in data set [2] is T2, NEP2 (recombinant soluble extracellular domain) (Homo sapiens, UniProt Q495T6).
T2 sequence (Q495T6 74-779): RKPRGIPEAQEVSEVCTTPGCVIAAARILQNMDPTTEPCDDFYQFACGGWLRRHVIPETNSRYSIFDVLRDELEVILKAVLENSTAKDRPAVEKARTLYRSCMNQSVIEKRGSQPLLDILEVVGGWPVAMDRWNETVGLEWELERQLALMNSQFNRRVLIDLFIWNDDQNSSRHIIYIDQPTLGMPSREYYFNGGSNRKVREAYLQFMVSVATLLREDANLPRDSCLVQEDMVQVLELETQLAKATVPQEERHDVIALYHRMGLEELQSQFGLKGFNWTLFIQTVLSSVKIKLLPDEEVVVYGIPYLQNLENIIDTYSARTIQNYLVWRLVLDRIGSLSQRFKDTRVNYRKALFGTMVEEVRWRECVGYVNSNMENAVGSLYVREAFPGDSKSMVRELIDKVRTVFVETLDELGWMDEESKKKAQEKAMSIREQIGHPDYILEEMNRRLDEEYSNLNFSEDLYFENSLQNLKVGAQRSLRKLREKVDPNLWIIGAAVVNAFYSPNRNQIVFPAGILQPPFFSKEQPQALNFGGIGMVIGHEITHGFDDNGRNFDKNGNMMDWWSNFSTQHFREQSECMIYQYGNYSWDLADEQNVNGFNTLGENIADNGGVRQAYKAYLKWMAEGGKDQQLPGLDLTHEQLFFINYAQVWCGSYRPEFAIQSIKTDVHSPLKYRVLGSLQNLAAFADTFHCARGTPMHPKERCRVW
Kind of data set: Inhibition of NEP2-mediated NP cleavage. Format: biochemical. To be noted: inhibitor 50 µM, NEP2 113 nM.

For another data set, the system named is cGMP. To be noted: canine model of renin-angiotensin-aldosterone system; cited from earlier work.
The target of data set [3] is T2, NEP2 (recombinant soluble extracellular domain). Kind of data set: In vitro NP cleavage by NEP2, read by intact-ring s-IA. In kind it is in vitro ADME. To be noted: sentence says the same is true for NEP2. The method in brief: (§1)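 Ni-NTA-purified His-tagged soluble human ectodomains were used: NEP (aa 56–750, Expi293F) at 9.4 nM and NEP2 (aa 74–779, ExpiCHO-S) at 113 nM. Doses were activity-matched on a fluorogenic substrate. […] Reactions were stopped with EDTA buffer and read by Eu-chelate intact-ring ANP or BNP sandwich immunoassay, relative to enzyme-free sample.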

In data set [4] the target is T1, NEP (recombinant soluble extracellular domain). The data set is described as follows: In vitro NP cleavage by NEP, read by intact-ring s-IA. In kind it is in vitro ADME. In short, it runs like this: as §1
The mark [5] stands for this setting: peptide 1.45 µM, intact-ring s-IA, P < 0.005.

T1 sequence (P08473 56-750): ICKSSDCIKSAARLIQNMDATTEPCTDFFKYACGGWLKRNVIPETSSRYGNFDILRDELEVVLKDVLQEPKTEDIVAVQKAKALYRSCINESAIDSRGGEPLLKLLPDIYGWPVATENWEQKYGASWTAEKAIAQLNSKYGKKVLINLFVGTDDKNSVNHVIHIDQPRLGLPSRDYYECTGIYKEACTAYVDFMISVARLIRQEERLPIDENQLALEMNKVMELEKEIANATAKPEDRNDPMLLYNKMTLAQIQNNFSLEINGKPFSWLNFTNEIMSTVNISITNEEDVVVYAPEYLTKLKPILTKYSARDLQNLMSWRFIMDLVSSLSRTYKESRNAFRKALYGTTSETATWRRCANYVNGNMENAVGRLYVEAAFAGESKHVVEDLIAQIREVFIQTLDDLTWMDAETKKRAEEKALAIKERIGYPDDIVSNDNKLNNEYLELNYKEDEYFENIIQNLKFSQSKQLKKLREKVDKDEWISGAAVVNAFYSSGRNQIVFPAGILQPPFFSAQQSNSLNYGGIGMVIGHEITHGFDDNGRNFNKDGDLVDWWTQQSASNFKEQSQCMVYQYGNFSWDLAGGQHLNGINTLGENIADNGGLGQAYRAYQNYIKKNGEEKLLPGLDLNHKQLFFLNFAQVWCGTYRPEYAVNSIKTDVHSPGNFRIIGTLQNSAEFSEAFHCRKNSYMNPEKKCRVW

Regarding `CC(C)C[C@H](NP(=O)(O)O[C@@H]1O[C@@H](C)[C@H](O)[C@@H](O)[C@H]1O)C(=O)N[C@@H](Cc1c[nH]c2ccccc12)C(=O)O` [phosphoramidon], the “Inhibition of NEP2” value with NEP2 is “sensitive”. The “Effect of inhibitor on neo5-epitope formation during BNP proteolysis by NEP” value in data set [1] (BNP 1.45 µM, neo5 s-IA) was “inhibited”. Moreover, in data set [1] (setting [5]), the “Effect of inhibitor on ANP and BNP proteolysis by NEP” value is recorded as “inhibited”. The “Inhibition of NEP” value with NEP is recorded as “sensitive”. Besides, the “Effect of inhibitor on neo5-epitope formation during BNP proteolysis by NEP2” value in data set [2] (BNP 1.45 µM, neo5 s-IA) is “inhibited”. The “Effect of inhibitor on ANP and BNP proteolysis by NEP2” value in data set [2] (setting [5]) is “inhibited”.
With `C[C@H](C[C@@H](Cc1ccc(-c2ccccc2)cc1)NC(=O)CCC(=O)O)C(=O)O` [sacubitrilat], the “Circulating cGMP levels” value with cGMP is given as “increased”.
Consider `O=C(O)CNC(=O)C(CS)Cc1ccccc1` (centres unmarked) [thiorphan], for which, in the data set on NEP2, the “Affinity towards NEP2, fold lower than towards NEP” value is 30 times and the “Inhibition of NEP2” value is reported as “less potently”.
Regarding “ANP: Synthetic ANP, 28 aa, aar 124–151 of UniProt P01160, Bachem”, in data set [3], the “Susceptibility to proteolysis by NEP2 relative to BNP” value is listed as “more susceptible to proteolysis”. Also, the “Susceptibility to proteolysis by NEP relative to BNP” value in data set [4] is “more susceptible to proteolysis”.

(Values after PMC12304097 (Scientific Reports, 2025).)
